An excerpt weighted towards active compounds, which were near 3.1% of everything screened.
Apaf1 inhib – inhibitors of human Apaf-1 apoptosome, primary screen, biochemical, DEVD-Rh110 fluorescence, uHTS. 0.71% of 330,000 active. AID 489030, 2010. inhibition, % at 20 µM. Apoptotic protease-activating factor 1 (Homo sapiens), O14727. reconstituted apoptosome caspase-3 activity; active = inhibition of at least 40% at 20 µM
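Medium: Hepes buffer, pH 7.5 / System: biochemical Apaf-1 apoptosome reconstitution / Measured by: Rh110 fluorescence, excitation 480 nm, emission 540 nm / Times: compound with Apaf-1, dATP, procaspase-3 30 min, then 50 min reaction, room temperature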
SENP7 inh – SENP7 protease inhibitors, primary screen, biochemical, luminescence, uHTS; inhibition, % at 5 µM; AID 434973, 2010; 1.5% of 330,000 active; Sentrin-specific protease 7 (Homo sapiens), Q9BQF6; recombinant SENP7, Z-RLRGG-aminoluciferin luminescence, 40 min;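 active = inhibition above about 50% at the single test dose, limit read from the data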
UBC13 polyUb – UBC13 polyubiquitin chain formation inhibitors, primary screen, biochemical, TR-FRET, uHTS; inhibition, % at 20 µM; Ubiquitin-conjugating enzyme E2 N (Homo sapiens), P61088; 0.47% of 330,000 active; in the data active = inhibition above about 45%, passing the limit was not always enough
SENP8 block-1 – human SENP8 protease inhibitors, primary screen, biochemical, fluorescence, Nedd8 protein substrate, uHTS; inhibition, % at 20 µM; AID 602440, 2012; recombinant SENP8; Sentrin-specific protease 8 (Homo sapiens), Q96LD8; 0.64% of 360,000 active; in the data active = inhibition mostly above about 40%, no sharp cut-off; inactive = mostly below about 27%
Target sequence (Q96LD8 whole entry, looked up): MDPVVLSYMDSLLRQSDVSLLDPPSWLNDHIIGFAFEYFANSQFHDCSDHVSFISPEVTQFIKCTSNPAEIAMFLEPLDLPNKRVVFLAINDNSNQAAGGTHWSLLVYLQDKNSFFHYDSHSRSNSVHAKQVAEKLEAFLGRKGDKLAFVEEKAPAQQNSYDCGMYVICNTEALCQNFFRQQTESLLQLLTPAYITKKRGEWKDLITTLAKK
SENP6 block – SENP6 protease inhibitors, primary screen, biochemical, luminescence, uHTS; Sentrin-specific protease 6 (Homo sapiens), Q9GZR1; Recombinant SENP6 catalytic domain, aminoluciferin luminescence; inhibition, % at 10 µM; 1.8% of 330,000 active;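 active = inhibition above about 50% at the single tested dose, limit read from the data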
Target sequence (Q9GZR1 628-1112 limits assumed): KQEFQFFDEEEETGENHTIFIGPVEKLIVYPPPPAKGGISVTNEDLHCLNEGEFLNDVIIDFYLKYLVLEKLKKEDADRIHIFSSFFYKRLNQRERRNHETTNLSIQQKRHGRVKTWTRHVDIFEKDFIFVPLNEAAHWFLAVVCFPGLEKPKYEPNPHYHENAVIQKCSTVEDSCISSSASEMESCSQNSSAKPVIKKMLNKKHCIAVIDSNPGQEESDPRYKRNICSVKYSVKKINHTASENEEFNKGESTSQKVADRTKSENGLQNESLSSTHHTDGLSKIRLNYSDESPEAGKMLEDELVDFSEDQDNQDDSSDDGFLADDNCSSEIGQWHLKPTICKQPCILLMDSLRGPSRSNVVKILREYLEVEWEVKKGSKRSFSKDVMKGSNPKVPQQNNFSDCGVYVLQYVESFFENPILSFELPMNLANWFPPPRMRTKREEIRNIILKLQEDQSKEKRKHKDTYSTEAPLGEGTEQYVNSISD
SENP8 block-2 – SENP8 protease inhibitors, primary screen, biochemical, luminescence; purified SENP8, Z-RLRGG-aminoluciferin cleavage; inhibition, % at 10 µM; 1.2% of 330,000 active; AID 2540, 2010; in the data active = inhibition above about 50%
SENP8 confirm – SENP8 protease inhibitors, retest, confirmation, biochemical, luminescence, single concentration; inhibition, % at 12.5 µM; Recombinant SENP8, Z-RLRGG-aminoluciferin luminescence, 60 min; shares compounds with SENP7 inh; AID 488912, 2010; 40% of 6,200 active;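 active = mean inhibition across replicates above about 50%, limit read from the data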
SENP6 confirm – SENP6 protease inhibitors, confirmation, biochemical, luminescence, single concentration; 58% of 6,200 active; inhibition, % at 12.5 µM; recombinant SENP6, Z-RLRGG-aminoluciferin luminescence; AID 488915, 2010; shares compounds with SENP7 inh
SENP7 confirm – SENP7 protease inhibitors, retest, confirmation, biochemical, luminescence, single concentration; AID 488917, 2010; 69% of 6,200 active; recombinant SENP7, Z-RLRGG-aminoluciferin luminescence, 40 min; shares compounds with SENP7 inh; inhibition, % at 12.5 µM
Casp3 select – caspase-3 protease inhibitors, confirmation, selectivity assay for SENP inhibitor project, biochemical, single concentration. purified caspase-3, Z-DEVD-aminoluciferin luminescence, 60 min. shares compounds with SENP7 inh. 60% of 6,200 active. AID 488918, 2010. inhibition, % at 12.5 µM;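 active = mean inhibition above about 50%, limit read from the data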
Luc interf – luminescence interference (SENP counter-screen); shares compounds with SENP7 inh; Pre-incubated SENP8/Z-RLRGG-aminoluciferin, luciferase luminescence interference; inhibition, % at 12.5 µM; 39% of 6,200 active; AID 488919;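 active = mean inhibition above about 50% when retested at one dose, limit read from the data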
Hits are given with their value; – = inactive; · = no result given.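 Rule for the calls, unless noted: active = mean inhibition above about 50% in the one-dose retest (limit read from the data); inactive = the rest.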

SMILES	Apaf1 inhib	SENP7 inh	UBC13 polyUb	SENP8 block-1	SENP6 block	SENP8 block-2	SENP8 confirm	SENP6 confirm	SENP7 confirm	Casp3 select	Luc interf
Cc1cccc(/C=N\N=C\c2cccc(C)c2)c1	–	51.0	–	–	63.5	–	–	53.5	80.9	–	–
CCC(CC)C(=O)N1CCN(Cc2nc3ccccc3c(=O)[nH]2)CC1	–	–	–	–	–	–	·	·	·	·	·
CCc1ccc(NC(=O)c2cnn3ccccc23)cc1	–	95	–	–	91	89	93	94	101	93	94
O=C1/C(=C/c2cccs2)Cc2ccccc21	–	92	–	–	91	84	83	91	99	87	70
N/C(=N\OC(=O)CCC1CCCC1)c1ccccn1	–	68	–	–	87	67	82	80	95	91	83
CCOc1cc(/C=C2\NC(=S)N(c3c(C)n(C)n(-c4ccccc4)c3=O)C2=O)ccc1O	–	–	–	–	–	–	·	·	·	·	·
CC1(c2nnnn2Cc2ccccc2)CCC(=O)N1CCOc1ccccc1 (stereo not drawn)	·	·	·	–	·	·	·	·	·	·	·
CCc1nn2cc(-c3ccccc3)nc2s1	–	96	–	–	94	89	–	94	101	95	84
Cn1ccc(C(=O)NC(=S)Nc2ccc([N+](=O)[O-])cc2O)n1	–	54	–	–	72	56	74	72	93	75	78
O=C1C2C3C=CC(C3)C2C(=O)N1Cc1ccccc1 (stereo not drawn)	–	–	–	–	–	–	·	·	·	·	·
O=C(Nc1ccc2c(c1)OCO2)c1cc(C2CCCCN2S(=O)(=O)Cc2ccccc2)on1 (stereo not drawn)	·	·	·	–	·	·	·	·	·	·	·
CCCNC(=O)C1(C)CCN(Cc2ccc(OC)c3ccccc23)C1 (stereo not drawn)	·	·	·	–	·	·	·	·	·	·	·
O=[N+]([O-])c1ccc(-c2ccc(C=Nc3cccc4ccccc34)o2)cc1	46	52	–	–	83	–	–	–	–	–	–
O=C(/C=C\Nc1ccc2c(c1)OCO2)c1ccccn1	–	100	–	–	97	96	81	97	99	92	–
O=C(Nc1ccc2c(c1)OCO2)c1noc2c1CCCC2	–	81.2	–	–	87.5	78.2	85.4	86.1	98.5	90.6	–
Clc1ccc(C2=NN=C3COc4ccccc4N3C2)cc1	–	–	–	–	–	–	·	·	·	·	·
O=C(NCCCN1CCOCC1)c1[nH]c(C(F)(F)F)nc1-c1ccccc1	·	·	·	–	·	·	·	·	·	·	·
c1cc2[nH]snc2c2nc(C3CC3)nc12	–	–	–	–	55	–	–	–	–	–	–
COc1cccc(-c2nc(-c3ccc(NC(=O)c4cccnc4)cc3)no2)c1	–	–	–	–	–	–	·	·	·	·	·
Clc1ccc(-c2nnc(-c3ccccc3Cl)o2)cc1	–	86.9	–	–	83.3	50.4	–	–	52.2	–	–
Cc1nn(C)cc1/C=N/O	–	–	–	–	–	–	·	·	·	·	·
Cc1cccc(NC(=O)c2n[nH]c([N+](=O)[O-])c2Br)c1C	–	85.2	–	–	96.7	93.8	94.2	96.8	101.7	96.1	94.6
Cc1cn([C@H]2C[C@H](O)[C@@H](/C=C/C(=O)NCc3ccc4c(c3)OCO4)O2)c(=O)[nH]c1=O	·	·	·	–	·	·	·	·	·	·	·
CCCNC(=O)C1(C)CCCN(C(=O)c2cccc(OC(F)(F)F)c2)C1 (stereo not drawn)	·	·	·	–	·	·	·	·	·	·	·
CCOc1ccc(-c2ccc(SC)nn2)cc1	–	97	–	–	98	93	93	98	102	98	–
SMILES	Apaf1 inhib	SENP7 inh	UBC13 polyUb	SENP8 block-1	SENP6 block	SENP8 block-2	SENP8 confirm	SENP6 confirm	SENP7 confirm	Casp3 select	Luc interf
O=C(Nc1cccc(Oc2ccccc2)c1)C1Cc2c(-c3ccccc3)ccnc2O1 (stereo not drawn)	·	·	·	–	·	·	·	·	·	·	·
Cc1nc2ccc(NC(=O)c3ccc4ccccc4n3)cc2s1	–	71.2	–	–	–	–	–	–	–	50.6	–
O=C1C(=Cc2cccc(Cl)c2)Cc2ccccc21	·	·	·	–	·	·	·	·	·	·	·
Cc1n[nH]c(=O)nc1N/N=C/c1ccc(O)c([N+](=O)[O-])c1	–	64.8	–	55.3	65.0	–	50.2	–	81.9	77.4	–
Cc1ccnc(NC(=O)c2ccc(Br)s2)c1	–	92	–	–	88	82	86	87	98	91	88
Cc1nc(NC(=O)c2ccc3c(c2)OCO3)ccc1Br	–	77	–	–	81	74	–	72	89	73	–
COc1ccc(-c2cc(=O)c3cc(OC)ccc3o2)cc1	–	98.3	–	–	92.0	87.9	–	–	–	–	–
Oc1ccc(-c2csc(-c3ccccc3)n2)cc1O	–	–	–	–	54.0	–	60.4	55.6	73.0	–	68.3
COc1ccc(N2CCN(C(=O)COc3ccc4c(C)cc(=O)oc4c3C)CC2)cc1	–	–	–	–	–	–	·	·	·	·	·
Cn1cccc1C(=O)Nc1ccc(N2CCOCC2)cc1	–	62.0	–	–	–	–	58.8	53.6	82.3	84.7	–
Nc1nc(-c2ccc(Oc3ccccc3)cc2)cs1	–	–	–	–	–	–	·	·	·	·	·
Cc1ccc(-c2nc3ccccc3nc2NN)cc1	–	79	–	–	91	85	–	67	92	74	–
O=C(Nc1ccccc1F)c1c[nH]c(=O)[nH]c1=O	–	–	–	–	51	–	–	–	70	76	–
COc1c2ccccc2nn1C(C)C	·	·	·	–	·	·	·	·	·	·	·
COc1cccc(C(C(=O)NC2CCCC2)N2CCN(c3ncccc3C#N)CC2)c1OC (stereo not drawn)	·	·	·	–	·	·	·	·	·	·	·
COC(=O)[C@]12CCCCC=C1N(CCC1=CCCCC1)C(=O)[C@H](CC(=O)NCCCN1CCCC1=O)C2	·	·	·	–	·	·	·	·	·	·	·

Screening results (PubChem BioAssay)
